Assay results from ChEMBL document CHEMBL1130998, “Structure-activity requirements for flavone cytotoxicity and binding to tubulin” (J Med Chem, 1998).

Key:
[1] = system: Panel NCI-60 (60 carcinoma cell lines); assay: In vitro cytotoxic potency against NCI-60 human tumor cell line; assay type: functional
Tubulin (Homo sapiens) = Tubulin (Homo sapiens) (UniProt P68371+Q9H4B7+P0DPH7+P68366+Q13509+Q71U36+P04350+Q3ZCM7+P07437+P68363+Q9BQE3+Q6PEY2+Q13885+Q9BVA1+Q9BUF5); assay: In vitro inhibition of binding of [3H]colchicine to tubulin at 50 mM.; assay type: protein-complex assay
Tubulin = assay: In vitro inhibitory activity against tubulin polymerization (10 uM); assay type: protein-complex assay
[2] = system: Panel NCI-60 (60 carcinoma cell lines); assay: In vitro cytotoxic potency against NCI-60 human tumor cell line was determined; assay type: functional
How it was run: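 Tested in the NCI primary in vitro human tumor cell screen. Potency was taken from the dose-response curves, which were also analysed for the differential cytotoxicity pattern typical of antimitotic standard agents.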

Tubulin (Bos taurus) [3] = target: T1, Tubulin (Bos taurus) (UniProt Q6B856+Q862L2+Q862F3); assay: In vitro inhibition of binding of [3H]colchicine to tubulin (10 uM) at compound concentration of 5 mM; assay type: protein assay
Tubulin (Bos taurus) [4] = target: T1, Tubulin (Bos taurus); assay: In vitro inhibition of binding of [3H]colchicine to tubulin (10 uM) at compound concentration of 50 mM; assay type: protein assay

SMILES	GI50 [1]	further results
O=c1c(O)c(-c2cc(O)c(O)c(O)c2)oc2cc(O)cc(O)c12 [MYRICETIN]	36 µM	
COc1cc2oc(-c3ccc(O)cc3)cc(=O)c2c(OC)c1OC	> 100 µM	
COc1cc(OC)c2c(=O)c(OC)c(-c3ccc(OC)c(O)c3)oc2c1	> 100 µM	
COc1cc(-c2oc3c(OC)cc(OC)c(O)c3c(=O)c2OC)cc(OC)c1OC	19 µM	
COc1c(OC)c(OC)c2c(=O)cc(-c3ccc(OC(C)C)cc3)oc2c1OC	11 µM	
COc1cc(-c2oc3c(OC)c(O)c(OC)c(O)c3c(=O)c2OC)cc(O)c1OC	32 µM	
O=c1c(O)c(-c2c(O)cccc2O)oc2cc(O)cc(O)c12	> 100 µM	
COc1ccc(-c2cc(=O)c3c(OC)c(OC)c(OC)c(OC)c3o2)cc1OC [NOBILETIN]	40 µM	
COc1ccc(-c2oc3cc(OC)c(C)c(C)c3c(=O)c2OC)cc1O	44 µM	
COc1cc(OC)c(-c2cc(=O)c3c(O)c(OC)c(OC)c(OC)c3o2)cc1OC	60 µM	
COc1cc(-c2oc3c(OC)c(O)c(OC)c(O)c3c(=O)c2OC)cc(OC)c1OC	54 µM	inhibition (Tubulin (Homo sapiens)): 6%; IC50 (Tubulin): > 40 µM
O=c1c(O)c(-c2ccc(O)c(O)c2)oc2cc(O)cc(O)c12 [QUERCETIN]	60 µM	
COc1cc(-c2cc(=O)c3c(O)c(OC)c(OC)c(OC)c3o2)cc(OC)c1OC [GARDENIN]	19 µM	inhibition (Tubulin (Homo sapiens)): 0%; IC50 (Tubulin): > 40 µM
COc1cc2oc(-c3ccccc3)cc(=O)c2c(O)c1C	> 100 µM	
COc1ccc(-c2cc(=O)c3c(O)cc(O)cc3o2)cc1OC	48 µM	
COc1cc(-c2oc3c(OC)c(OC)cc(O)c3c(=O)c2OC)ccc1O [TERNATIN]	9.5 µM	inhibition (Tubulin (Homo sapiens)): 0%; IC50 (Tubulin): > 40 µM
COc1c(OC)c(OC)c2c(=O)cc(-c3ccc(NC(C)=O)cc3)oc2c1OC		GI50 [2]: > 100 µM
COc1cc(OC)c2c(=O)c(O)c(-c3ccc(OC)c(OC)c3)oc2c1	6.6 µM	inhibition (Tubulin (Homo sapiens)): 0%; IC50 (Tubulin): > 40 µM
COc1ccc(-c2oc3cc(O)cc(O)c3c(=O)c2OC)cc1OCc1ccccc1	8.3 µM	
COc1ccc(-c2cc(=O)c3c(OC)c(OC)c(OC)c(OC)c3o2)cc1 [TANGERETIN]	54 µM	
COc1ccc(-c2oc3cc(OC)c(OC)c(OC)c3c(=O)c2O)cc1O	14 µM	inhibition (Tubulin (Homo sapiens)): 2%; IC50 (Tubulin): > 40 µM
COc1ccc(-c2oc3cc(O)cc(O)c3c(=O)c2OC)cc1 [ERMANIN]	24 µM	
O=c1c(O)c(-c2ccc(O)c(O)c2)oc2cc(O)ccc12 [FISETIN]	18 µM	
COc1ccc(-c2cc(=O)c3ccc(O)cc3o2)c(OC)c1OC	58 µM	
COc1ccc(-c2cc(=O)c3c(O)cc(C)cc3o2)cc1OC	> 100 µM	
COc1ccc(-c2oc3c(OC)c(OC)c(OC)c(OC)c3c(=O)c2OC)cc1OC [3,5,6,7,8,3',4'-HEPTAMETHOXYFLAVONE]	> 27 µM	inhibition (Tubulin (Homo sapiens)): 1%; IC50 (Tubulin): > 40 µM
COc1ccc(-c2oc3ccc(C)cc3c(=O)c2O)cc1	76 µM	

SMILES	GI50 [1]	further results
COc1ccc2c(=O)c(O)c(-c3ccc(OC)c(OC)c3)oc2c1	5.5 µM	inhibition (Tubulin (Homo sapiens)): 0%; IC50 (Tubulin): > 40 µM
COc1ccc(-c2oc3c(OC)c(OC)c(OC)c(O)c3c(=O)c2OC)cc1OC	7.1 µM	inhibition (Tubulin (Homo sapiens)): 4%; IC50 (Tubulin): > 40 µM
COc1cc(OC)c(-c2oc3ccccc3c(=O)c2O)c(OC)c1	5.9 µM	inhibition (Tubulin (Homo sapiens)): 22%; IC50 (Tubulin): 31 µM
COc1c(O)c(OC)c2oc(-c3ccc(O)c(O)c3)c(OC)c(=O)c2c1O	20 µM	
COc1ccc(-c2oc3cc(O)c(OC)c(O)c3c(=O)c2O)cc1 [BETULETOL]	4.1 µM	
COc1c(O)cc2oc(-c3ccc(O)cc3)cc(=O)c2c1O [HISPIDULIN]	33 µM	
COc1ccc(-c2cc(=O)c3cc(O)ccc3o2)c(OC)c1OC	30 µM	
COc1ccc(-c2cc(=O)c3c(O)c(O)c(OC)cc3o2)cc1O	> 100 µM	
COc1ccc(-c2cc(=O)c3c(O)c(OC)c(O)c(OC)c3o2)cc1 [NEVADENSIN]	59 µM	
COc1ccc(-c2cc(=O)c3c(O)c(OC)c(O)cc3o2)cc1O	6 µM	
COc1ccc(-c2oc3cc(O)cc(O)c3c(=O)c2OC)cc1O	1.7 µM	IC50 (Tubulin): 3 µM; inhibition (Tubulin (Bos taurus) [3]): 43%; inhibition (Tubulin (Bos taurus) [4]): 75%
COc1cc(OC)cc(-c2cc(=O)c3c(OC)c(OC)c(OC)c(OC)c3o2)c1	30 µM	
COc1c(OC)c(O)c2c(=O)cc(-c3ccc(O)c(O)c3)oc2c1OC [SIDERITIFLAVONE]	4 µM	
COc1cc(-c2cc(=O)c3c(O)c(OC)c(OC)c(OC)c3o2)ccc1O	22 µM	
COc1ccc(-c2oc3cc(O)c(C)c(C)c3c(=O)c2OC)cc1O	12 µM	
COc1cc(O)c2c(=O)c(OC)c(-c3ccc(OC)c(OC)c3)oc2c1 [RETUSIN]	65 µM	
COc1ccc(-c2oc3c(O)c(OC)cc(O)c3c(=O)c2OC)cc1OC	> 100 µM	
COc1cc(-c2cc(=O)c3c(OC)c(OC)c(OC)c(OC)c3o2)cc(OC)c1OC [HEPATAMETHOXYFLAVONE]	32 µM	
COc1ccc(-c2oc3cc(O)c(OC)c(O)c3c(=O)c2OC)cc1O [CENTAUREIDIN]	0.24 µM	IC50 (Tubulin): 2 µM; inhibition (Tubulin (Bos taurus) [3]): 35%; inhibition (Tubulin (Bos taurus) [4]): 76%
COc1ccc(-c2cc(=O)c3c(OC)cccc3o2)c(OC)c1OC	89 µM	
COc1c(C)c(O)c2c(=O)cc(-c3ccccc3)oc2c1C	> 100 µM	
COc1cc2oc(-c3ccc(O)cc3)cc(=O)c2c(OC)c1O	62 µM	
COc1ccc(OC)c(-c2cc(=O)c3c(OC)c(OC)c(OC)c(OC)c3o2)c1	24 µM	
COc1ccc(-c2oc3c(OC)c(OC)c(OC)c(O)c3c(=O)c2OC)cc1O	0.13 µM	IC50 (Tubulin): 0.83 µM; inhibition (Tubulin (Bos taurus) [3]): 59%; inhibition (Tubulin (Bos taurus) [4]): 89%
COc1ccc2oc(-c3ccc(OC)c(OC)c3OC)cc(=O)c2c1	42 µM	
COc1c(OC)c(OC)c(-c2cc(=O)c3c(OC)c(OC)c(OC)c(OC)c3o2)c(OC)c1OC	36 µM	
COc1ccc(-c2cc(=O)c3c(O)c(OC)c(OC)c(OC)c3o2)cc1OC [5-DEMETHYLNOBILETIN]	17 µM	inhibition (Tubulin (Homo sapiens)): 5%; IC50 (Tubulin): > 40 µM

SMILES	GI50 [1]	further results
COc1cc(O)c2c(=O)c(O)c(-c3ccc(O)c(O)c3)oc2c1 [RHAMNETIN]	8.9 µM	
COc1ccc(-c2cc(=O)c3c(OC)c(OC)c(OC)cc3o2)cc1	28 µM	
COc1ccc(-c2cc(=O)c3c(O)cccc3o2)c(OC)c1OC	45 µM	
COc1ccc(-c2cc(=O)c3c(O)cc(O)cc3o2)c(OC)c1OC	68 µM	
COc1ccc(-c2oc3cc(OC)c(O)c(OC)c3c(=O)c2OC)cc1O	54 µM	
COc1cc(-c2oc3cc(OC)c(OC)c(O)c3c(=O)c2OC)ccc1O [CHRYSOSPLENOL B]	> 33 µM	
COc1ccc(-c2oc3cc(OC)c(OC)c(O)c3c(=O)c2O)cc1O	4 µM	inhibition (Tubulin (Homo sapiens)): 9%; IC50 (Tubulin): > 40 µM
COc1ccc(-c2oc3cc(O)c(OC)cc3c(=O)c2OC)cc1O	19 µM	
COc1ccc(-c2cc(=O)c3c(O)c(OC)c(O)cc3o2)cc1 [PECTOLINARIGENIN]	> 31 µM	inhibition (Tubulin (Homo sapiens)): 11%; IC50 (Tubulin): > 40 µM
COc1ccccc1-c1cc(=O)c2ccc(OC)c(OC)c2o1	55 µM	
COc1cc(O)c2c(=O)c(O)c(-c3ccc(OC)c(O)c3)oc2c1 [OMBUINE]	37 µM	
COc1ccc(-c2cc(=O)c3c(OC)c(OC)c(OC)c(OC)c3o2)c(OC)c1	26 µM	
COc1ccc(-c2oc3cc(OC)ccc3c(=O)c2O)cc1	4.2 µM	
COc1ccc(-c2oc3ccccc3c(=O)c2O)cc1OC [3-HYDROXY-3',4'-DIMETHOXYFLAVONE]	32 µM	
COc1cc(-c2cc(=O)c3ccccc3o2)cc(OC)c1OC	18 µM	inhibition (Tubulin (Homo sapiens)): 0%; IC50 (Tubulin): > 40 µM
COc1cc(-c2oc3c(OC)c(O)c(OC)c(O)c3c(=O)c2OC)ccc1O	27 µM	inhibition (Tubulin (Homo sapiens)): 6%; IC50 (Tubulin): > 40 µM
COc1ccc(-c2cc(=O)c3c(OC)c(O)c(OC)cc3o2)cc1	43 µM	
CCOc1cc(O)c2c(=O)c(OC)c(-c3ccc(OC)c(O)c3)oc2c1	12 µM	
COc1cc(-c2oc3c(OC)c(OC)c(OC)c(O)c3c(=O)c2OC)ccc1O	7.6 µM	inhibition (Tubulin (Homo sapiens)): 0%; IC50 (Tubulin): > 40 µM
COc1ccc(-c2oc3cc(OC)cc(O)c3c(=O)c2OC)cc1	54 µM	
COc1cc(OC)c2c(=O)cc(-c3ccc(OC)c(OC)c3OC)oc2c1	79 µM	
COc1cc(O)c2c(=O)c(OC)c(-c3ccc(OC)c(O)c3)oc2c1 [AYANIN]	32 µM	inhibition (Tubulin (Homo sapiens)): 0%; IC50 (Tubulin): > 40 µM
COc1ccc2c(=O)cc(-c3ccc(OC)c(OC)c3OC)oc2c1	78 µM	
COc1ccc(-c2oc3cc(OC(C)=O)cc(OC(C)=O)c3c(=O)c2OC)cc1	15 µM	
COc1ccc(-c2cc(=O)c3c(O)c(OC)c(O)cc3o2)cc1OC [EUPATILIN]	15 µM	inhibition (Tubulin (Homo sapiens)): 6%; IC50 (Tubulin): > 40 µM
